Assay results published in ChEMBL document CHEMBL1138769, “Antimitotic activity of 5-hydroxy-7-methoxy-2-phenyl-4-quinolones” (J Med Chem, 2004).

What was measured:
K562 [1] = assay: Ability to induce cells in S phase; type: functional, Homo sapiens; parameters: concentration or dose not given beside the values
Method in brief: (§1)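 K562 human leukemic cells exposed continuously to test compound at 5 μM for 24 h. 10⁶ cells/mL resuspended in propidium iodide, held at 4 °C overnight, analysed by flow cytometry for DNA content. Doublets and aggregates excluded on FL2-area/FL2-width plot. Fraction of population in G0/G1, S and G2/M calculated.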

K562 [2] = assay: Ability to induce cells in G2/M phase; type: functional, Homo sapiens; parameters: concentration or dose not given beside the values; method in brief: as §1
K562 [3] = assay: Ability to induce cells in G0/G1 phase; type: functional, Homo sapiens; parameters: concentration or dose not given beside the values; method in brief: as §1
K562 [4] = assay: Inhibitory concentration against K562 cell line; type: functional, cell-based; details: Homo sapiens
Method in brief: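 MTT viability assay on exponentially growing K562 cells seeded at 3 × 10³ cells/well, grown 24 h before drug addition. After 72 h drug exposure MTT reagent added. Viability is absorbance as percent of untreated control wells. IC50 is the concentration giving 50% loss of viability. Triplicate wells, at least three separate experiments.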

[5] = test system: NCI-60 human tumor cell line panel (Homo sapiens); assay: Growth inhibitory concentration is the concentration that reduced growth of NCI-60 cell lines by 50%

Structure (SMILES) | Activity (K562 [1]) [%] | Activity (K562 [2]) [%] | Activity (K562 [3]) [%] | IC50 (K562 [4]) [µM] | GI50 [5] [µM]
COc1cc(O)c2c(O)cc(-c3ccc(OC)c(F)c3)nc2c1 | 53 | 20 | 26 |  | 
CCc1ccc(-c2cc(O)c3c(O)cc(OC)cc3n2)cc1 | 48 | 25 | 26 |  | 
COc1cc(O)c2c(O)cc(-c3ccc(F)c(F)c3)nc2c1 | 69 | 9 | 22 |  | 
COc1cc(O)c2c(O)cc(-c3cccc(OC(F)(F)F)c3)nc2c1 | 35 | 32 | 32 |  | 
COc1cc(O)c2c(O)cc(-c3ccccc3)nc2c1 | 26 | 66 | 7 | 1.8 | 8.7
COc1cc(O)c2c(O)cc(-c3ccccc3F)nc2c1 | 37 | 41 | 23 | 1.5 | 9.9
COc1cc(O)c2c(O)cc(Cc3ccccc3)nc2c1 | 50 | 9 | 41 |  | 
COc1cc(O)c2c(O)cc(-c3cccnc3)nc2c1 | 31 | 45 | 24 |  | 
COc1cc(O)c2c(O)cc(-c3cc(F)cc(F)c3)nc2c1 | 40 | 18 | 42 |  | 
COc1cc(O)c2c(O)cc(-c3ccc(F)cc3)nc2c1 | 36 | 10 | 54 |  | 
COc1cc2nc(-c3ccccc3)cc(O)c2c(O)c1OC | 45 | 8 | 47 |  | 
CCn1c(-c2cccc(F)c2)cc(=O)c2c(O)cc(OC)cc21 | 28 | 19 | 53 |  | 
COc1cc(O)c2c(O)cc(-c3cccc(C(F)(F)F)c3)nc2c1 | 38 | 20 | 41 |  | 
COc1cc(O)c2c(O)cc(-c3cccc(CCl)c3)nc2c1 | 51 | 18 | 30 |  | 
COc1cc(O)c2c(O)cc(-c3cccc(I)c3)nc2c1 | 50 | 6 | 44 |  | 
COc1cc(O)c2c(O)cc(-c3cccc(-c4ccccc4)c3)nc2c1 | 45 | 9 | 46 |  | 
Oc1cccc2nc(-c3cccc(F)c3)cc(O)c12 | 33 | 49 | 17 |  | 
COc1cccc(-c2cc(O)c3c(O)cc(OC)cc3n2)c1 | 41 | 31 | 28 |  | 9.7
CCn1c(-c2ccccc2)cc(=O)c2c(O)cc(OC)cc21 | 46 | 11 | 43 |  | 
COc1cc(O)c2c(O)cc(-c3cccc(F)c3)nc2c1 | 30 | 60 | 9 | 0.8 | 14.5
COc1cc(O)c2c(O)cc(-c3cccc(Br)c3)nc2c1 | 37 | 12 | 51 |  | 
COc1cc2nc(-c3ccccc3)cc(O)c2c(OC)c1OC | 48 | 5 | 47 |  | 
Oc1cccc2nc(-c3ccccc3)cc(O)c12 | 52 | 21 | 26 |  | 
COc1cc(O)c2c(O)cc(-c3ccc(C)c(F)c3)nc2c1 | 54 | 18 | 28 |  | 
COc1cc(O)c2c(O)cc(-c3cccc(Cl)c3)nc2c1 | 35 | 32 | 33 |  | 
CC(=O)O[C@H]1C(=O)[C@@]2(C)[C@H]([C@H](OC(=O)c3ccccc3)[C@]3(O)C[C@H](OC(=O)[C@H](O)[C@@H](NC(=O)c4ccccc4)c4ccccc4)C(C)=C1C3(C)C)[C@]1(OC(C)=O)CO[C@@H]1C[C@@H]2O [PACLITAXEL] | 18 | 71 | 11 |  | 
CC[C@]1(O)C[C@@H]2CN(CCc3c([nH]c4ccccc34)[C@@](C(=O)OC)(c3cc4c(cc3OC)N(C)[C@H]3[C@@](O)(C(=O)OC)[C@H](OC(C)=O)[C@]5(CC)C=CCN6CC[C@]43[C@@H]65)C2)C1 [VINBLASTINE] | 30 | 37 | 33 | 3 | 
